Screening results (PubChem)
HCV core dimer – HCV core protein dimerization inhibition. inhibition, % at 5 µM. hit rate 0.33% among 300,000. TR-FRET GST/Flag-core106 dimerization, 1536-well;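 active = inhibition above the mean of all tested compounds plus 3 SD, set per screening campaign, cut at about 45% in these data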
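Material: Tagged HCV core106 pair (GST and Flag) | Amount: GST-core106 13.5 nM, Flag-core106 17 nM | Medium: KF-containing HEPES buffer, pH 7.45, DTT, CHAPS, BSA | Reagent: Eu donor and XL665 acceptor anti-tag antibodies | Schedule: 4 h at 22.5 °C | Technique: Time-resolved FRET, ex 340 nm, em 617 and 671 nm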
PABP1 MLLE inh – blocks PAM2 peptide binding to the PABP1 MLLE domain; P11940; GST-MLLE / FITC-PAM2 fluorescence polarization; inhibition, % at 20 µM; hit rate 0.36% among 360,000; AID 588489; in the data active = inhibition above about 35%, passing the limit was not always enough;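 note: plate controls were DMSO wells with GST-MLLE for no effect and wells lacking GST-MLLE protein for full effect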
PABP polyA inh – PABP-poly(A) binding inhibition. PABP-poly(A) RNA binding, fluorescence polarization. calls only at 35 µM. hit rate 1% among 290,000;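 note: calls also rest on retests at 20 µM and on dose response follow-up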
eIF4E-4G inh – inhibitors of eIF4E and eIF4G interaction in translation initiation; inhibition, % at 21.7 µM; TR-FRET eIF4E-eIF4GI(517-606) binding, 2 h; hit rate 0.37% among 220,000; AID 782;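 active = inhibition above about 30%, limit read from the data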;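 note: 0% = full FRET control wells and 100% = background wells lacking eIF4GI fragment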
eIF4H inh – inhibitors of RNA binding by human eIF4H; Q15056; AID 2012; hit rate 0.94% among 290,000; eIF4H fluorescence polarization binding assay; inhibition, % at 35 µM;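 note: calls also rest on retests at 20 µM and on dose response follow-up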
UBC9 SUMO inh – inhibitors of human SUMOylation (UBC9). P63279. HTRF SUMOylation assay, SAE1/SAE2 + UBC9, in vitro. inhibition, % at 35 µM. hit rate 0.36% among 290,000; in the data active = inhibition above about 50%, passing the limit was not always enough; inconclusive = no clear call, values can overlap the other calls
Target sequence (P63279 whole entry, looked up): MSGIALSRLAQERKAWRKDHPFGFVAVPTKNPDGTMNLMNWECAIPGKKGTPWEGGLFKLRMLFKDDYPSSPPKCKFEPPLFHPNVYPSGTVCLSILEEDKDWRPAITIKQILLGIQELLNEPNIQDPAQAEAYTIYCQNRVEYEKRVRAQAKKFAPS
* = called active by the depositor; i = inactive; ? = inconclusive; . = not tested or not shown; + = active, no number. The list is not random: actives were taken first. Their share in the collection is about 1.8%. Unless noted, the rule behind the calls is not given here.

SMILES | HCV core dimer | PABP1 MLLE inh | PABP polyA inh | eIF4E-4G inh | eIF4H inh | UBC9 SUMO inh
CCCN(CCC)CCNC(=O)c1cc2c(=O)n(CC)c3ccccc3c2s1 | 0 | -7 | i | 97* | 0 | 17
C/C=C(\C)C(=O)NCCN1C2=NC[C@H](C(C)C)N2C[C@@H]1Cc1ccc(OC)cc1 | 1 | 11 | + | -1 | 48 | -4
Cc1ccc(C2Nc3cccc4cccc(c34)N2)s1 | 9 | 12 | + | 8 | 103 | 56
Cc1[nH]nc2c1C(c1ccc(-c3ccc(Cl)cc3)o1)C(C#N)=C(N)O2 (stereo not drawn) | -3 | -1 | i | 0 | 18 | 26
O=C1CCC(C(=O)N2CCCC(Nc3ccc(F)cc3)C2)=NN1 (stereo not drawn) | 3 | 0 | i | . | 2 | 3
Oc1c(Br)cc(Br)cc1CNc1cccc2cccnc12 | 11 | 3 | i | . | 31 | 75*
O=c1cc(CN2CCN(c3ccccc3F)CC2)c2ccccc2o1 | . | 6 | . | . | . | .
COc1ccc([N+](=O)[O-])cc1N(CC(O)CN1CCCCC1)S(=O)(=O)c1ccc(C)cc1 (stereo not drawn) | -9 | 0 | + | -1 | 112* | 8
Cc1cc(S(=O)(=O)N2CCCOC2CNC(=O)C(=O)NCc2ccco2)ccc1F (stereo not drawn) | -8 | 6 | i | -2 | 4 | 5
Cc1cccc(-n2c(=O)c3c4c(sc3n3c(=S)[nH]nc23)CCC4)c1 | . | -71 | i | 32* | 4 | 5
CCC(=O)N1CCN(c2ccc(NC(=S)NC(=O)COc3ccccc3)cc2)CC1 | -2 | 24 | i | -3 | -3 | -1
Cc1ccc(NC(=O)Cn2c(O)c(N=NC(=O)c3cc([N+](=O)[O-])ccc3O)c3ccccc32)cc1 | -2 | . | i | -5 | 0 | 8
O=S(=O)(NC1CCCCCCC1)c1ccccc1 | 2 | 9 | i | . | -6 | -8
Nc1cc(Br)cc2c1[nH]c(=O)c1ccccc12 | . | 8 | . | . | . | .
CN(CC(=O)Nc1ccc(Cl)c(C(F)(F)F)c1)C(=O)/C=C/c1cccs1 | . | 5 | . | . | . | .
Cc1ccc(-c2ccnc3nc(-n4cccc4)nn23)o1 | 4 | 2 | + | 0 | 56* | 11
Clc1ccccc1C1Nc2cccc3cccc(c23)N1 | 12 | 6 | ? | . | ? | 43
Oc1cc(O)c2c(c1)O[C@H](c1ccc(O)c(O)c1)[C@H](O)C2 | -1 | -6 | i | . | 14 | 6
CC(CN1CCCCCC1)C(=O)NN (stereo not drawn) | -1 | -13 | + | -3 | + | 14
Cc1cc(C)nc(Nc2nc(=O)c3ccccc3s2)n1 | 0 | 38* | i | -1 | 7 | -32
Cc1cc(NCCO)c2ccccc2n1 | -1 | -7 | i | 1 | 1 | -2
COc1ccc2nc3cc(Cl)ccc3c(C#N)c2c1 | 5 | 54* | i | 2 | 32 | 13
O=C(NC1CC2CCC(C1)N2Cc1ccccc1)c1ccccc1Cl (stereo not drawn) | -2 | -6 | i | . | 5 | 13
Cc1cc(/C=C2\SC(=O)N(C)C2=O)c(C)n1-c1ccc(S(N)(=O)=O)cc1 | 3 | -113 | i | . | 1 | 10
COc1ccc(NC(=O)CSc2ccc([N+](=O)[O-])cc2)cc1S(=O)(=O)N1CCOCC1 | . | 41* | . | . | . | .
SMILES | HCV core dimer | PABP1 MLLE inh | PABP polyA inh | eIF4E-4G inh | eIF4H inh | UBC9 SUMO inh
C[n+]1cccc(C2C(C#N)=C(N)Oc3c2ccc2ccccc32)c1 (stereo not drawn) | -11 | -63 | + | 3 | 32 | 20
O=C(Nc1ccc(Cl)c(Cl)c1)Nc1nnc(-c2ccncc2)s1 | 87* | -6 | + | 38* | 74* | 12
CC(Oc1ccc2c(-c3ccccc3)cc(=O)oc2c1)C(=O)NC(Cc1c[nH]c2ccc(O)cc12)C(=O)O (stereo not drawn) | 0 | -9 | + | . | 86* | -1
O=C(c1ccccc1)N1CC(COc2ccccc2)OC(c2cccnc2)O1 (stereo not drawn) | 3 | -7 | + | -2 | 63* | -14
COc1ccc(/C(O)=C2/C(=O)C(=O)N(CC3CCCO3)C2c2cccc(OC)c2)cc1 (stereo not drawn) | -2 | -13 | i | 5 | 1 | 25
COc1ccc(-c2ccc(C(=O)NCC3CCOCC3)c3occc23)c(C)c1 | . | -1 | . | . | . | .
N#Cc1c(SCC(=O)Nc2nncs2)sc2c(O)cc(=O)[nH]c12 | -49 | -8 | + | . | 101* | 45
Cc1ccc(/C=C2\CCC3=C2OC(N)=C(C#N)C3c2ccc(C)cc2)cc1 (stereo not drawn) | 76* | 120 | ? | 2 | ? | 48
OCC[C@H]1C[C@H](O)[C@@H](O)[C@@]2(CCCc3ccccc3O2)O1 | -1 | -18 | . | . | . | .
